Compound activity from PubChem.
TDP2 absorb – TDP2 (human) inhibition, absorbance primary screen; O95551; recombinant TDP2, T5PNP hydrolysis, p-nitrophenol absorbance 415 nm; inhibition, % at 12.8 µM; 370,000 compounds, 0.34% hits; AID 720702;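 active = inhibition above the mean of all tested compounds plus 3 SD, set per campaign, cut at about 25% in these data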;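 also: 0% = DMSO with enzyme and 100% = buffer with substrate but no TDP2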
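System – recombinant human TDP2 · Quantity – TDP2 enzyme at 120 nM final · Doses – single concentration, 12.8 µM nominal, with 1% DMSO · Incubation – 2 h at 37 °C · Measured by – epi absorbance of p-nitrophenol freed from T5PNP by hydrolysis · Read-out – % inhibition relative to enzyme-containing and enzyme-free wells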
LEDGF integ inh – blocks HIV-1 LEDGF/p75-dependent DNA integration | TR-FRET IN-LEDGF/p75 DNA integration, Eu/Cy5 | inhibition, % at 3.7 µM | 370,000 compounds, 0.64% hits | AID 743269;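 active = inhibition above the screen-wide mean plus 3 SD, cut at about 13% in these data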;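 also: signal is the Cy5 over europium emission ratio at 671 and 618 nm; 0% = plate median of compound wells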
UHRF1 binding – blocks human UHRF1 binding to methylated DNA | inhibition, % at 4.4 µM | UHRF1 binding to methylated oligo, TR-FRET | 370,000 compounds, 0.75% hits | Q96T88 | AID 687016; in the data active = inhibition above about 21%;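 also: UHRF1 SRA domain binding a hemimethylated CpG hairpin DNA probe; 0% = median of test compound wells and 100% = reference inhibitor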
MBD2 inh – MBD2-methylated oligo binding inhibition; Q9UBB5; TR-FRET, MBD2 binding to methylated oligonucleotide; inhibition, % at 4.4 µM; 370,000 compounds, 0.31% hits; in the data active = inhibition above about 13%
Target sequence (Q9UBB5 whole entry, looked up): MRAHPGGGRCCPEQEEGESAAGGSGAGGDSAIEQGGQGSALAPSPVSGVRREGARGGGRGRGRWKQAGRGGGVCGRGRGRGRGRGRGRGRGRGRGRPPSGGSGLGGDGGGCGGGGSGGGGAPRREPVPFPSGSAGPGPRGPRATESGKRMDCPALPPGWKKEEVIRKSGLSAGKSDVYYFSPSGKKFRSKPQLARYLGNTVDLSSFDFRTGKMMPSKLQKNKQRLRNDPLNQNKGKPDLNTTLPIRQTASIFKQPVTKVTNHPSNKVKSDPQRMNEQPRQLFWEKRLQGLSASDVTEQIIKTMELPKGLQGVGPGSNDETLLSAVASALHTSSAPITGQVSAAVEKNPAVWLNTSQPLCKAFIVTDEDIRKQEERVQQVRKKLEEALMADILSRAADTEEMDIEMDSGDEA
TDP2 confirm – confirmation of human TDP2 inhibitors. shares compounds with TDP2 absorb. inhibition, % at 12.8 µM. AID 743263. recombinant human TDP2, absorbance read-out. 1,100 compounds, 22% hits; in the data active = inhibition above about 25%;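 also: 0% = vehicle with enzyme and 100% = no enzyme buffer only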
Active calls of the source: *; nt = no result shown. In the library only some 1.6% were active in any assay of this set; here they are far more common.

SMILES | TDP2 absorb | LEDGF integ inh | UHRF1 binding | MBD2 inh | TDP2 confirm
CCc1cc(SC#N)cc(C)c1N | 31.6* | -3.5 | 14.5 | 7.0 | 5.5
Cc1cc(C)nc(N2CCCC(C(=O)Nc3cc(F)ccc3C)C2)n1 (stereo not given) | 5.8 | -1.2 | 3.3 | 5.5 | nt
COC1=C(Nc2ccc(C)cc2)C(=O)c2ccccc2C1=O | 55.0* | 2.5 | -9.3 | -9.9 | 15.6
COc1ccc(OC)c(NC(=O)CSc2nn3c(=O)c(C)nnc3s2)c1 | 9.4 | 0.1 | -2.6 | 1.3 | nt
COc1ccc(CCC(=O)N(C)CC(=O)Nc2ccc(Cl)c(C(F)(F)F)c2)cc1 | -0.4 | 3.1 | 1.2 | -2.9 | nt
Cc1cc(-c2nnc(SCC(=O)Nc3cccc(C)c3C)n2N)n[nH]1 | -3.7 | -3.8 | -0.1 | 1.1 | nt
CC1(C)Cc2c(C#N)c(N)n(-c3ccccc3)c(=S)c2CO1 | 7.5 | -3.7 | -1.8 | 3.3 | nt
C[C@@H]1CN([C@@H](C)CO)C(=O)c2cccc(NS(C)(=O)=O)c2O[C@H]1CN(C)Cc1ccc(C(=O)O)cc1 | 5.9 | 0.8 | 3.2 | -2.3 | nt
CC(C)CCNC(=O)[C@H](CSCc1ccccc1)N1Cc2ccccc2C1=O | -5.0 | -0.6 | 3.5 | -3.1 | nt
CCOC(=O)C1=C(C)N(c2ccc(OC)cc2)C(=O)/C1=C\c1ccc(O)c(OCC)c1 | -5.2 | 4.8 | -7.3 | -8.0 | nt
CC1(C)C=C2C(=NN(c3ccccc3)C(N)=C2C#N)CO1 | 47.4* | -4.3 | -3.7 | -1.6 | 52.6*
CC(C)(C)Cc1c(-c2ccc(Cl)cc2)nc2ccc(Cl)cn12 | -9.0 | 2.1 | 14.6 | 5.2 | nt
O=C(Nc1ccc2c(c1)OCO2)c1ccccc1 | -3.1 | -2.4 | -0.6 | -2.0 | nt
COc1cc(/C=N/NC(=O)Cc2nnc(NC(=O)c3ccccc3)s2)ccc1O | 28.9* | 2.8 | -1.5 | 2.1 | 3.1
COCCn1cnc2c1c(=O)n(CC(=O)NC(=O)NC(C)(C)C)c(=O)n2Cc1ccccc1 | 38.6* | -0.6 | -2.7 | -7.2 | 1.6
COc1ccc(OC)c(C2C(C#N)=C(N)Oc3c2c(C)nn3-c2ccc(C)cc2)c1 (stereo not given) | 59.8* | 3.7 | 1.3 | -3.8 | 9.4
Cc1nc2sc(C(c3ccco3)N3CCN(c4ccccc4)CC3)c(O)n2n1 (stereo not given) | -7.8 | -1.8 | 6.1 | 2.7 | nt
N#CC(C#N)=C1NC(N)=C(C#N)C(c2ccccc2)=C1C#N | 31.6* | 1.5 | 6.6 | 8.5 | 28.7*
O=C(c1cc(COc2cccc3cnccc23)on1)N1CCC(c2ccccc2Cl)C1 (stereo not given) | 25.2* | 1.4 | -3.1 | -4.3 | -0.5
CC(NC(=O)C(C)N1CCN(Cc2ccccc2)CC1)c1ccccc1 (stereo not given) | 24.5* | 0.7 | 0.6 | -4.7 | -3.2
O=C(CNCCN1CCOCC1)Nc1ccccc1Sc1ccccc1 | 27.8* | 5.2 | 2.0 | -4.2 | 13.8
CCC(NC(=O)Nc1ccc(O)cc1)(C(F)(F)F)C(F)(F)F | 26.8* | 15.1* | 8.7 | -10.9 | 5.2
COc1ccc2nc3ccccc3nc2c1N | 39.0* | 3.4 | -8.2 | -28.5 | 7.8
COC(=O)CCCCC1SCC2NC(=O)NC21 (stereo not given) | 5.2 | 0.8 | 0.8 | 0.0 | nt
O=[N+]([O-])c1ccc2c(c1)nnn2-c1ccccc1 | 24.5* | -1.9 | -3.4 | -2.7 | 5.3
SMILES | TDP2 absorb | LEDGF integ inh | UHRF1 binding | MBD2 inh | TDP2 confirm
CC1=NN(c2ccc(N)cc2)C(=O)C1 | 37.8* | 2.2 | -1.4 | -6.4 | 18.6
COc1ccc(CCNc2nc(-c3ccc(NC(C)=O)cc3)cs2)cc1OC | 0.1 | -1.4 | -3.2 | 1.3 | nt
CC1=C(C(=O)N2CCOCC2)CC(CC(=O)NC2CC2)C(=O)N1Cc1ccccc1 (stereo not given) | -4.5 | -5.4 | 7.0 | 4.2 | nt
CN(C)c1ccc(C(=O)NNC(=O)c2ccc(Cl)cc2)cc1 | 2.0 | -2.3 | -2.4 | -4.1 | nt
COC(=O)c1ccc2nc(-c3ccc(C#N)cc3)c(Cc3cccc(F)c3)n2c1 | 7.9 | -2.4 | 19.7 | 12.1 | nt
CNC(C)C(=O)NC(C(=O)N1CCCC1C(=O)NC1CCCc2ccccc21)C(C)C (stereo not given) | 3.6 | 2.7 | 0.7 | 7.2 | nt
O=C1NC(=O)/C(=C/c2ccc(-c3cc(C(=O)O)ccc3Cl)o2)S1 | 32.5* | 6.6 | 10.6 | 0.6 | 15.7
CC(=O)N1CCN(CC(=O)Nc2ccccc2Sc2ccccc2)CC1 | -6.3 | -1.5 | 0.5 | 3.4 | nt
O=C1CCCN1CC(O)CS(=O)(=O)Cc1ccccc1 (stereo not given) | 0.2 | -4.7 | 1.2 | -0.7 | nt
CC(C)c1cccc(C(C)C)c1NC(=O)CNCC(O)c1ccccc1 (stereo not given) | 25.6* | 2.9 | -2.4 | 2.9 | 0.4
Cc1cccc(-c2nc(NCCCN(C)C)c3ccccc3n2)c1 | -10.4 | -5.7 | 4.7 | 1.0 | nt
CC(C)C[C@H](NC(=O)N1CCn2c1nc1ccccc12)C(=O)NCc1ccccc1 | -13.6 | 0.6 | 0.1 | -2.0 | nt
COc1ccc(-c2c3c(=O)n(C)c(=O)n(C)c3cn2C2CCCCC2)cc1 | 8.1 | -0.5 | 1.5 | 0.0 | nt
O=C(NCc1ccc(F)cc1)C1CC(=O)N(Cc2ccco2)C1 (stereo not given) | 25.2* | 1.6 | -2.6 | -8.0 | -5.7
Cc1ccc(C(=O)NC2CCN(S(=O)(=O)c3ccc(F)cc3)CC2)cc1 | 7.3 | -2.0 | -0.6 | -0.1 | nt
Cc1nn(-c2ccccc2)c2c1C(c1ccccc1)C(C#N)=C(N)O2 (stereo not given) | 40.4* | 8.3 | 4.8 | -8.7 | 11.4
COc1ccc(NC(=O)CSc2nnc(-c3cc(C)[nH]n3)n2N)cc1OC | 29.6* | -2.8 | -0.9 | 2.1 | -6.6
COc1ccc(NC(=O)c2cc3ccccc3cc2OC)cc1 | 5.9 | -0.4 | 2.5 | -0.1 | nt
Cc1ccc(NC2=C(NC(=O)c3ccccc3)C(=O)c3ccccc3C2=O)cc1Cl | 29.3* | 3.7 | -3.6 | -7.1 | 16.8
COc1cccc(CC(=O)OCC(=O)Nc2c(C)nn(-c3ccccc3)c2C)c1 | -3.5 | 6.0 | 0.9 | -7.8 | nt
Cc1sc2ncnc(N(C)CCc3ccccn3)c2c1C | 26.1* | 2.8 | 1.0 | 2.3 | 9.8
COc1ccc(OC)c(CCNC(=O)CN2C(=O)CCSc3ccccc32)c1 | 26.3* | -0.9 | 1.8 | 4.2 | 1.9
C=CCSc1nnc(COc2ccc(=O)n(-c3ccccc3)n2)n1CC | 24.6* | -1.5 | -1.9 | -2.7 | 5.8
Cc1csc2c(SCC(=O)NNS(=O)(=O)c3cccc(C(F)(F)F)c3)ncnc12 | -0.7 | -1.1 | -62.0 | -4.6 | nt
Cc1cc(-c2ccccc2)nc2oc(C(=O)NN)c(N)c12 | 30.2* | -1.5 | -9.1 | -1.6 | 6.1
COc1ccc2cc(CN(Cc3ccco3)C(=S)NCC3CCCO3)c(=O)[nH]c2c1 (stereo not given) | 5.7 | -0.8 | 3.3 | 8.2 | nt
COC(=O)[C@]1(CNC(C)=O)CC(=O)N(Cc2ccc(Cl)cc2)[C@@H]1c1ccc(OC)cc1 | -18.4 | 8.3 | 4.8 | -2.4 | nt
CC(C)(C)n1nnnc1C(c1cccnc1)N1CCOCC1 (stereo not given) | 26.5* | -0.5 | -2.7 | -2.3 | -3.7
